# Source: ChEMBL document CHEMBL1139486, “Novel benzopyridothiadiazepines as potential active antitumor agents” (J Med Chem, 2005)
# How the values were obtained:
# L1210 [1] = test: Antiproliferative activity against mouse L1210 cells after 48 hrs relative control; assay type: functional, cell-based; conditions: L1210, 48 h
# How it was run: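 L1210 cells grown in RPMI 1640 with 10% fetal calf serum, 2 mM L-glutamine, penicillin/streptomycin and 10 mM HEPES (pH 7.4). Cells were exposed 48 h to graded drug concentrations, then MTT was added for 4 h at 37 °C. Formazan was dissolved in DMSO and OD read at 540 nm. IC50 came from linear regression on the linear part of the dose-response curve, in triplicate.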
# L1210 [2] = test: Cell cycle perturbations in mouse L1210 cells assessed as accumulation in G1 phase after 21 hrs at 5 uM relative to control; assay type: functional
# How it was run: (§1)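 L1210 cells in RPMI 1640 with 10% fetal calf serum, 2 mM L-glutamine, antibiotics and 10 mM HEPES (pH 7.4) were exposed for 21 h (two doubling times). They were fixed in 70% ethanol and stained 30 min at 20 °C in D-PBS with […] RNAse and […] propidium iodide. 10⁴ cells per sample were analysed by flow cytometry for % G1, S, G2+M and 8N.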
# L1210 [3] = test: Cell cycle perturbations in mouse L1210 cells assessed as accumulation in S phase after 21 hrs at 5 uM relative to control; assay type: functional; how it was run: as §1
# L1210 [4] = test: Cell cycle perturbations in mouse L1210 cells assessed as accumulation in G2+M phase after 21 hrs at 5 uM relative to control; assay type: functional; how it was run: as §1
# L1210 [5] = test: Cell cycle perturbations in mouse L1210 cells assessed as accumulation in 8N phase after 21 hrs at 5 uM relative to control; assay type: functional; how it was run: as §1
# L1210 [6] = test: Cell cycle perturbations in mouse L1210 cells assessed as accumulation in G1 phase after 21 hrs at 0.5 uM relative to control; assay type: functional
# L1210 [7] = test: Cell cycle perturbations in mouse L1210 cells assessed as accumulation in S phase after 21 hrs at 0.5 uM relative to control; assay type: functional
# L1210 [8] = test: Cell cycle perturbations in mouse L1210 cells assessed as accumulation in G2+M phase after 21 hrs at 0.5 uM relative to control; assay type: functional
# L1210 [9] = test: Cell cycle perturbations in mouse L1210 cells assessed as accumulation in 8N phase after 21 hrs at 0.5 uM relative to control; assay type: functional
SMILES,IC50 (L1210 [1]) [µM],further results
COc1ccc(CN2C=CC=C3C2=Nc2cc(Cl)ccc2S(=O)(=O)N3C)cc1,1.5,
COc1ccc(CN2C=CC=C3C2=Nc2cc(Cl)ccc2N(C)S3(=O)=O)cc1,5.4,
COc1ccc(CN2C=CC=C3C2=Nc2cc(OC)ccc2N(C)S3(=O)=O)cc1,> 10,
COc1ccc(CCN2c3cc(Cl)ccc3S(=O)(=O)N(C)c3cccnc32)cc1,> 10,
COc1ccc(CCN2c3ccccc3N(C)S(=O)(=O)c3cccnc32)cc1,> 10,
COc1ccc(CCCN2C=CC=C3C2=Nc2ccccc2S(=O)(=O)N3C)cc1,> 10,
COc1ccc(CN2c3cc(Cl)ccc3N(C)S(=O)(=O)c3cccnc32)cc1,8.7,
COc1ccc(CCN2C=CC=C3C2=Nc2cc(OC)ccc2N(C)S3(=O)=O)cc1,1.5,Activity (L1210 [2]): 5%; Activity (L1210 [3]): 7%; Activity (L1210 [4]): 17%; Activity (L1210 [5]): 71%
COc1ccc(CN2C=CC=C3C2=Nc2ccc(Cl)cc2S(=O)(=O)N3C)cc1,> 10,
COc1ccc(CCCN2C=CC=C3C2=Nc2cc(OC)ccc2S(=O)(=O)N3C)cc1,> 50,
COc1ccc(CN2c3cc(OC)ccc3N(C)S(=O)(=O)c3cccnc32)cc1,8.3,
COc1ccc(CN2C=CC=C3C2=Nc2ccccc2N(C)S3(=O)=O)cc1,> 10,
COc1ccc(CN2C=CC=C3C2=Nc2cc(OC)ccc2S(=O)(=O)N3C)cc1,> 50,
COc1ccc(CCN2C=CC=C3C2=Nc2ccc(Cl)cc2N(C)S3(=O)=O)cc1,0.23,Activity (L1210 [6]): 3%; Activity (L1210 [7]): 6%; Activity (L1210 [8]): 21%; Activity (L1210 [9]): 70%
COc1ccc(CCN2C=CC=C3C2=Nc2cc(C(F)(F)F)ccc2S(=O)(=O)N3C)cc1,> 10,
CN(C)CCOc1ccc(CCN2C=CC=C3C2=Nc2ccccc2S(=O)(=O)N3C)cc1,> 10,
COc1ccc(CN2c3ccccc3S(=O)(=O)N(C)c3cccnc32)cc1,> 10,
COc1cc(CN2c3ccccc3S(=O)(=O)N(C)c3cccnc32)cc(OC)c1OC,> 10,
CN1C2=CC=CN(CCc3ccc(O)cc3)C2=Nc2ccccc2S1(=O)=O,> 10,
COc1ccc(CN2c3ccccc3N(Cc3ccc(OC)cc3)S(=O)(=O)c3cccnc32)cc1,> 100,
COc1ccc(CN2c3cc(C)ccc3S(=O)(=O)N(C)c3cccnc32)cc1,> 10,
COc1ccc(CCCN2C=CC=C3C2=Nc2cc(C)ccc2S(=O)(=O)N3C)cc1,> 10,
COc1ccc(CCN2c3cc(C)ccc3N(C)S(=O)(=O)c3cccnc32)cc1,> 10,
COc1ccc(CCCN2C=CC=C3C2=Nc2ccccc2N(C)S3(=O)=O)cc1,8.3,
COc1cc(CN2C=CC=C3C2=Nc2ccccc2S(=O)(=O)N3C)cc(OC)c1OC,> 10,
COc1ccc(CN2C=CC=C3C2=Nc2cc(C)ccc2S(=O)(=O)N3C)cc1,9,
COc1ccc(CCN2c3ccc(Cl)cc3N(C)S(=O)(=O)c3cccnc32)cc1,> 10,
COc1ccc(CN2C=CC=C3C2=Nc2cc(C)ccc2N(C)S3(=O)=O)cc1,9.2,
COc1ccc(CN2C=CC=C3C2=Nc2ccc(Cl)cc2N(C)S3(=O)=O)cc1,4.1,
